PRMT1 inh: PRMT1 methyltransferase inhibitors, primary screen, biochemical, fluorescence polarization; recombinant PRMT1, activity-based probe fluorescence polarization; hit rate 1.3% among 370,000; Protein arginine N-methyltransferase 1 (Homo sapiens), Q99873; AID 652257, 2013; inhibition, % at 2.79 µM;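 active = inhibition above about 21% made by adding two undisclosed values, limit read from the data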
TCR CD3 inh: inhibitors of human TCR-CD3 interaction, primary screen, biochemical, fluorescence, TAMRA-labeled TCR probe; T-cell receptor (TCR); hit rate 0.37% among 360,000; inhibition, % at 9.4 µM; in the data active = inhibition above about 19%;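 also: recombinant mutant TCR 2C K166C tagged with TAMRA read by polarization; 0% = receptor in buffer alone and 100% = receptor with positive control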
rCAG RNA binder: binders of r(CAG) RNA repeats, primary screen, biochemical, fluorescence; inhibition, % at 3 µM; AID 651821, 2012; r(CAG) RNA repeat, TO-PRO-1 dye displacement fluorescence; hit rate 1.3% among 370,000;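 active = inhibition above the plate cutoff, the mean of all test compounds on that plate plus 3 SD, cut at about 35% in these data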;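 also: 0% = DMSO alone and 100% = 100 µM mitoxantrone as full dye displacement; higher means more dye released from RNA so lower well fluorescence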
mABHD4 FP: ABHD4 inhibitors, primary screen, biochemical, fluorescence polarization, mouse; (Lyso)-N-acylphosphatidylethanolamine lipase (Mus musculus), Q8VD66; purified mABHD4, FP-Rh probe fluorescence polarization; inhibition, % at 8.92 µM; hit rate 0.54% among 370,000; AID 720543, 2013;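 active = inhibition exceeding the mean over every tested compound plus 3 SD, cut at about 30% in these data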;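 also: 0% = plate median of compound wells and 100% = S159A mutant with DMSO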
Target sequence (Q8VD66 whole entry, looked up): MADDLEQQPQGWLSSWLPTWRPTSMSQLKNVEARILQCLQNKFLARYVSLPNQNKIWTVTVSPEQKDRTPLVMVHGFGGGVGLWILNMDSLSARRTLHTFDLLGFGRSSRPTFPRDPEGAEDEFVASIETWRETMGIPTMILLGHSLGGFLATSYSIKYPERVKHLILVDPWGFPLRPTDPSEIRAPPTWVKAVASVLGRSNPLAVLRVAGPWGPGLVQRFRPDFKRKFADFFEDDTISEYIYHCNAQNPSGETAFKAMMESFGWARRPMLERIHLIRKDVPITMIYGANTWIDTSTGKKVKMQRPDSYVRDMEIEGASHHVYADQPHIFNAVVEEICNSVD
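Assay system: Wild-type mouse ABHD4 protein | Medium: HEPES pH 7.0 buffer, 150 mM NaCl, 0.01% Pluronic F-127 | Incubation: Enzyme–compound pre-incubation 45 min, then probe 60 min, both 25 °C | Technique: Fluorescence polarization with parallel and perpendicular emission, 525/598 nm | Evaluation: % inhibition of FP-Rh probe binding versus controls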
HTRA1 inhibitor: HTRA1 serine protease inhibitors, primary screen, biochemical, fluorescence polarization, HTS. recombinant HTRA1, FP-rhodamine activity-based probe. inhibition, % at 5.96 µM. hit rate 0.5% among 340,000. Q92743; in the data active = inhibition above about 36%;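 also: 0% = enzyme with DMSO and 100% = wells lacking enzyme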
SIAE inh: human SIAE inhibitors, primary screen, biochemical, fluorescence polarization, FP-Rh probe, 1536-well HTS | hit rate 0.69% among 370,000 | AID 1053197, 2014 | Sialate O-acetylesterase (Homo sapiens), Q9HAT2 | SIAE FP-Rh probe binding | inhibition, % at 9.66 µM;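 active = inhibition above a cutoff: mean of compounds within the control limits plus 3 SD of those, cut at about 17% in these data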;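 also: 0% = plate median of compound wells and 100% = probe without SIAE protein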
rCAG binder conf: small molecules binding CAG repeat RNA – biochemical, fluorescence, confirmation. inhibition, % at 3 µM. shares compounds with rCAG RNA binder. r(CAG) RNA repeat, TO-PRO-1 dye displacement fluorescence. AID 652065, 2013. hit rate 70% among 4,300;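 active = inhibition above a per-plate cutoff, the mean inhibition of sample wells plus 3 SD, cut at about 35% in these data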;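 also: loss of TO-PRO-1 fluorescence as compound displaces dye from 1x1 AA loop RNA; 0% = DMSO only wells and 100% = 100 µM mitoxantrone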
dCAG dye counter: displacement of TO-PRO-1 from CAG DNA duplex, counter-screen for rCAG RNA repeat binder project, biochemical, fluorescence, TO-PRO-1 dye, d(CAG) DNA oligo; shares compounds with rCAG RNA binder; d(CAG) DNA oligo TO-PRO-1 dye displacement; inhibition, % at 3 µM; hit rate 94% among 4,300;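 active = inhibition above its plate's cutoff, the mean test-well inhibition plus 3 SD, cut at about 4.8% in these data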;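 also: 0% = DNA dye mix with DMSO and 100% = 100 µM mitoxantrone; hits displace the dye from DNA and so lower well fluorescence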
An asterisk follows results filed as active; . = no result shown. The list is not random: actives were taken first. Their share in the collection is about 3.5%.

SMILES	PRMT1 inh	TCR CD3 inh	rCAG RNA binder	mABHD4 FP	HTRA1 inhibitor	SIAE inh	rCAG binder conf	dCAG dye counter
O=C(N/N=C/c1cc(Br)c(Br)o1)c1ccc2c(c1)OCCO2	9	9	27	6	5	7	.	.
Cc1ccc(S(=O)(=O)N2[C@@H](c3cccc(Cl)c3)C(C(=O)O)=CC[C@H]2c2cccs2)cc1	0	5	58*	10	-25	-6	50*	15*
O=C(NCc1ccccc1Cl)C1CCC(CNS(=O)(=O)c2cccc3cccnc23)CC1 (stereo unspecified)	17	.	20	5	.	-1	.	.
CCOC(=O)[C@]12CCCC3=C1N(CCC3)C(=O)[C@@H](CC(=O)N1CCCCC1)C2	-2	.	-1	-3	.	-4	.	.
O=C1/C(=C/c2ccc(Br)cc2)Oc2cc(O)ccc21	6	-5	10	-5	-14	0	.	.
Fc1cccc2sc(Nc3nc4cc5c(cc4s3)OCCO5)nc12	0	-1	11	5	-8	2	.	.
Cc1ccc(-n2c(SCC(=O)Nc3ccc(S(=O)(=O)Nc4cc(C)nc(C)n4)cc3)nnc2-c2ccc(C(C)(C)C)cc2)cc1	10	.	44*	-49	.	-39	42*	16*
CC(=O)Nc1sc2c(c1-c1nc3ccccc3s1)CCCN(C(C)C)C2	0	.	.	-14	.	-6	.	.
CCCC1CCC2(CC1)CCC2OC(=O)Nc1cccc(C(F)(F)F)c1 (stereo unspecified)	2	.	.	-16	.	-2	.	.
COC(=O)C1CCCCN1C(=O)c1ccc2oc(Cc3ccccc3)nc2c1 (stereo unspecified)	2	-6	-4	-1	-1	-4	.	.
O=C(NCC(c1ccco1)N1CCCCC1)c1ccc(S(=O)(=O)Nc2ccccc2Cl)cc1 (stereo unspecified)	1	1	43*	-3	-8	0	39*	8.8*
CC(c1ccccc1)C(NC(=O)OCC1c2ccccc2-c2ccccc21)C(=O)O (stereo unspecified)	1	-2	46*	-5	-7	0	42*	8.9*
COCCCN1C(=O)[C@H](CC(=O)NCc2ccc(OC)c(OC)c2)[C@]2(C(=O)OC)CCCCC=C12	-4	.	2	5	.	5	.	.
O=C(/C=C/c1ccco1)Nc1ccc2nn(-c3ccccc3)nc2c1	14	12	40*	-37	-81	-28	19	13*
O=C(N[C@@H](Cc1ccc(Br)cc1)C(=O)O)OCC1c2ccccc2-c2ccccc21	-1	9	39*	-7	-49	-14	69*	28*
COc1ccccc1C(=O)NC1CCCCN(Cc2cccc(F)c2)C1=O (stereo unspecified)	0	.	2	1	.	-4	.	.
Oc1c(Br)cc(C=Nc2ccc3nc(-c4ccccc4)[nH]c3c2)c(O)c1Br	7	16	46*	31*	.	18*	56*	25*
CCn1c2ccccc2c2cc(NC(=O)COC(=O)c3ccc(NC(=O)CC#N)cc3)ccc21	2	-5	47*	-25	-8	8	35*	21*
COc1cccc(-c2nc(-c3ccccc3)c(-c3ccccc3)[nH]2)c1OCC(=O)O	1	2	64*	10	-5	5	61*	19*
O=C(O)c1cc(S(=O)(=O)N2CCN(S(=O)(=O)c3ccc4ccccc4c3)CC2)ccc1Br	4	-8	53*	15	0	-5	43*	15*
O=C(/C=C/c1ccco1)NC(=S)Nc1nc(-c2ccc3ccccc3c2)cs1	-3	-1	40*	-13	-25	-18	20	14*
CCc1ccc(NC(=O)/C(C#N)=C/c2cn(CC(=O)O)c3ccccc23)cc1	1	-7	36*	0	-6	3	21	5.9*
Cc1ccc(S(=O)(=O)N2[C@@H](c3ccc(Cl)cc3)C(C(=O)O)=CC[C@H]2c2cccs2)cc1	3	-1	67*	6	-17	5	54*	17*
CC(=O)Nc1ccc(S(=O)(=O)Nc2cccc(C(=O)Nc3ccccc3C(=O)O)c2)cc1	2	5	47*	-16	-4	-17	18	4.7*
Cc1noc(NS(=O)(=O)c2ccc(NC(=O)c3nn(-c4ccccc4)ccc3=O)cc2)c1C	-1	6	35*	-1	4	-10	21	5.7*
SMILES	PRMT1 inh	TCR CD3 inh	rCAG RNA binder	mABHD4 FP	HTRA1 inhibitor	SIAE inh	rCAG binder conf	dCAG dye counter
COc1ccccc1CCNC(=O)CSc1nc(-c2ccco2)cc(C(F)(F)F)n1	2	-7	1	0	0	-1	.	.
CC(C)c1ccc(NC(=O)Cc2c(C(=O)O)n(C)c3ccccc23)cc1	0	-4	51*	-4	-5	1	31	5.8*
CCSc1nnc(NC(=O)c2nc(S(=O)(=O)Cc3ccc(F)cc3)ncc2Cl)s1	2	2	36*	1	2	2	29	5.8*
Cc1ccc(NC(=S)NNC(=O)CSc2nc3ccccc3c(=O)n2-c2ccc(C)cc2)cc1	2	-5	45*	-3	-6	0	45*	20*
CCCC1CCC2(CC1)CCC2OC(=S)Nc1ccc(I)cc1 (stereo unspecified)	4	.	.	-6	.	-1	.	.
COc1cccc(C(=O)N[C@H](C(=O)N2CCC[C@H]2C(=O)NCCc2ccccc2Cl)C2CCCCC2)c1	3	2	2	-2	.	-5	.	.
Nc1c(/C=C2\C=Nc3ccccc32)c(=O)nc2sc(CC(=O)N3CCOCC3)nn12	-5	10	48*	10	-6	-2	31	8.7*
COc1cc(NS(=O)(=O)c2ccc(NC(=O)COc3ccccc3C)cc2)nc(OC)n1	4	0	45*	8	-3	-6	32	13*
COc1ccc(CNCC#Cc2ccccc2)c(OC)c1	0	.	5	-5	.	2	.	.
COc1ccccc1/C=C1/SC(=O)N(CCC(=O)Nc2ccc(S(=O)(=O)Nc3nccs3)cc2)C1=O	0	7	79*	-62	-25	-23	80*	46*
Cc1c(C2(O)CCCCC2)[nH]c2ncccc12	0	8	-2	3	3	-13	.	.

Source: PubChem BioAssay (The Scripps Research Institute Molecular Screening Center)
